Converted amounts (≈) assume the structure as drawn. The source made the active and inactive calls. The rule behind the calls is not given here.

The source of these data is ChEMBL document CHEMBL4359895, “Discovery and biological evaluation of darolutamide derivatives as inhibitors and down-regulators of wild-type AR and the mutants” (Eur J Med Chem, 2019).

The target of data set [1] is T1, Androgen receptor (Homo sapiens) (UniProt P10275).
T1 sequence (whole entry): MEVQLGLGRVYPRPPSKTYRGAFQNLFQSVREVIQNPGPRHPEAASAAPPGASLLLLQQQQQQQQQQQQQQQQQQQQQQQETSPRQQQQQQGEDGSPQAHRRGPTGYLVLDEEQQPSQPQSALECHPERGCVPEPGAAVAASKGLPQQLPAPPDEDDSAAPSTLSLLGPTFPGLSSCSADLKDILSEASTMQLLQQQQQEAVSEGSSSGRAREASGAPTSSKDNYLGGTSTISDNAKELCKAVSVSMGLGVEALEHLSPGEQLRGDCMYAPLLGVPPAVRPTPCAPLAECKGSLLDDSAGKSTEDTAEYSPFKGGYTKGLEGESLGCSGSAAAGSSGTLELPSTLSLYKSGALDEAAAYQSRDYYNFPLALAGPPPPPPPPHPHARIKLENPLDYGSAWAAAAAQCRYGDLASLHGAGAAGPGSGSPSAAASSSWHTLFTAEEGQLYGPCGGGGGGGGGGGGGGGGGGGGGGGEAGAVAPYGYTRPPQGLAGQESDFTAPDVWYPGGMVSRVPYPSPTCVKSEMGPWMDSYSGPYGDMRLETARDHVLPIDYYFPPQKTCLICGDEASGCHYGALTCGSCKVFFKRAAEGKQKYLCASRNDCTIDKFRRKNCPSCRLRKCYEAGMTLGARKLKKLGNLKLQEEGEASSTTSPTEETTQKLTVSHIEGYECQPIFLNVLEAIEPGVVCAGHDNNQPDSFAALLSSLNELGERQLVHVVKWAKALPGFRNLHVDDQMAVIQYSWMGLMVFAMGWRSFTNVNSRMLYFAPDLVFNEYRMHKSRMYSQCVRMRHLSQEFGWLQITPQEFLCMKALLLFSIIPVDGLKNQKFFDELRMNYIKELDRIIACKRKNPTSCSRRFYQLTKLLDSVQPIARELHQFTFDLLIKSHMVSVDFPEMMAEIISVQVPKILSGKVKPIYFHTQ
The data set can be described thus: Inhibition of AR in human HEK293 cells assessed as decrease in receptor transactivation at 10 uM incubated for 24 hrs by dual luciferase reporter gene assay. Type of data set: cell-based. The procedure, abridged: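 HEK 293 cells transiently co-transfected with wt-AR expression vector and an androgen-responsive luciferase reporter construct. Cells given 2 nM testosterone plus 10 µM test compound (final concentrations). Read-out by luciferase, mean ± SD, n = 3.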

Data set [2] has as its system LNCaP. The experiment in a line: Antiproliferative activity against human LNCAP expressing AR assessed as reduction in cell viability incubated for 6 days by CCK-8 assay. Type of data set: functional, cell-based. Conditions: 144 h. The procedure, abridged: (§1)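 Cell proliferation assay run on LNCaP/AR, VCaP, 22Rv1, PC-3 and L-02 cells, with PC-3 and L-02 serving as AR-independent toxicity controls. IC50 fitted in GraphPad Prism 5 as the mean of at least two experiments, each in duplicate. Deviations under 35%.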
In general terms: Tetrazolium assays rely on reduction of a dye to a coloured formazan, in cell work by metabolically active cells.

The test system of data set [3] is VCaP. The experiment in a line: Antiproliferative activity against human VCaP expressing AR assessed as reduction in cell viability incubated for 6 days by CCK-8 assay. The format is functional, cell-based. Conditions: 144 h. The procedure, abridged: as §1
Data set [4] relates to PC-3. The data set can be described thus: Cytotoxicity against human PC3 assessed as reduction in cell viability incubated for 6 days by CCK-8 assay. Type of data set: cell-based. Conditions: PC-3, 144 h. The procedure, abridged:
as §1

Data set [5] is described as follows: Stability of compound in nutrient medium with fetal bovine serum and antibiotic incubated for 6 days by HPLC analysis. Conditions: 144 h.
Data set [6] is described as follows: Solubility of compound in PBS incubated for 24 hrs by HPLC analysis. Type of data set: physicochemical. Summed up:
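Solubility determined in PBS at 25 ℃ by the saturation shake-flask method. Quantified against calibration curves.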

Data set [7] deals with Bromodomain-containing protein 4 (Homo sapiens) (UniProt O60885). The experiment in a line: Inhibition of BRD4 (unknown origin) by alpha-screen assay.
In data set [8] the test system is CWR22R. The data set can be described thus: Antiproliferative activity against human 22Rv1 expressing AR assessed as reduction in cell viability incubated for 6 days by CCK-8 assay. Type of data set: functional, cell-based. The following applies: 22Rv1, 144 h. The procedure, abridged:
as §1

Data set [9] relates to L02. The experiment in a line: Cytotoxicity against human L02 assessed as reduction in cell viability incubated for 6 days by CCK-8 assay. Conditions: L02, 144 h. Type of data set: cell-based. The procedure, abridged: as §1
The subject of data set [10] is VCaP. The data set can be described thus: Antiproliferative activity against human VCaP expressing AR assessed as reduction in cell viability at 30 uM incubated for 6 days by CCK-8 assay relative to control. Conditions: 144 h, read-out: INH.
Data set [11] concerns VCaP. The data set can be described thus: Antitumor activity against castration-resistant human VCaP cells xenografted in BALB/c mouse assessed as tumor growth inhibition at 30 mg/kg, po administered for 40 days. Type of data set: functional. The following applies: 960 h, read-out: TGI. Summed up:
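Castration-resistant VCaP xenografts grown in male BALB/c nude mice. Animals dosed once daily for 40 days alongside a vehicle group. Tumor volume tracked over time, with tumor weights taken at end. Reported as tumor growth inhibition, mean ± SEM, N = 8-9 per group.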
A general note: A xenograft is tissue or cells of one species grown in another, often human tumour cells in immunodeficient mice.

For data set [12], the system named is LNCaP. The data set can be described thus: Inhibition of AR protein expression in human LNCAP cells at 20 uM incubated for 24 hrs by Western blot analysis. Type of data set: functional, cell-based. Summed up:
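LNCaP cells treated with 20 µM compound or DMSO for 24 h. AR-full protein detected by western blot with tubulin as loading control, then quantified by ImageJ grayscale analysis.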
On the technique in general: Immunoblotting shows a protein as a band on a membrane.

As usually defined, the IC50 is the concentration that inhibits the measured activity by half. Turning to `CC(Cn1ccc(-c2ccc(C#N)c(Cl)c2)n1)C(=O)Nc1cccc(C(C)O)c1` (racemic), the inhibition result in [1] was “Active”. The IC50 is 4.15 µM in data set [2], more than 30 µM in data set [3] and more than 30 µM in data set [4].
In general, solubility refers to the dissolved amount per volume that the medium holds. A lower solubility goes with a poorly soluble substance. With `CC(O)c1cc(C(=O)N[C@@H](C)Cn2ccc(-c3ccc(C#N)c(Cl)c3)n2)[nH]n1` (stereo not given in full) [DAROLUTAMIDE], the Stability entry in [5] is “Stable”. Also, the concentration in solution in data set [6] (solubility at 24 h) came to 223 µM (≈ 89 µg/mL).
For the compound `CC(O)c1cc(C(=O)N[C@@H](C)Cn2ccc(-c3ccc(C#N)c(Cl)c3)n2)n[nH]1` (stereo not given in full) [DAROLUTAMIDE], in [7], the inhibition entry is “inactive”. Moreover, the IC50 was more than 30 µM in [8], 1.65 µM in [2], more than 30 µM in data set [4] and more than 30 µM in data set [9].
Take `CNC(=O)c1ccc(N2C(=S)N(c3ccc(C#N)c(C(F)(F)F)c3)C(=O)C2(C)C)cc1F` [ENZALUTAMIDE]: in [7], the inhibition result was “inactive”. For the same compound, the IC50 in data set [8] is more than 30 µM; in data set [2] it was 0.19 µM; in data set [4], more than 30 µM. Also, in data set [10], the inhibition at 30 µM was 50%. Moreover, in data set [11], the inhibition in vivo at 30 mg/kg worked out at 43%.
For the compound `C[C@@H](Cn1ccc(-c2ccc(C#N)c(Cl)c2)n1)Nc1ncnc2ccccc12`, the inhibition result in [1] and in data set [12] was “Active” throughout. Moreover, the IC50 in [8] is 4.36 µM; in data set [2], 0.51 µM; in [3] it was 1.31 µM; in [4], more than 30 µM; in data set [9], 13 µM.
For `C[C@@H](Cn1ccc(-c2ccc(C#N)c(Cl)c2)n1)Nc1cccnc1`, the inhibition result in data set [1] was “Active”. The IC50 is 21.6 µM in [8]; 0.43 µM in [2]; more than 30 µM in [3]; more than 30 µM in data set [4]; more than 30 µM in data set [9].
As to `CC(O)c1cccc(C(=O)N[C@@H](C)Cn2ccc(-c3ccc(C#N)c(Cl)c3)n2)c1` (stereo not given in full), the inhibition entry in [1] is “Active”. In addition, the IC50 in data set [8] was 20.1 µM; in data set [2] it was 2.28 µM; in data set [3], 0.9 µM; in [4], more than 30 µM.
